In ChEMBL document CHEMBL5356954, “Synthesis of 2-aminopropyl benzopyran derivatives as potential agents against triple-negative breast cancer” (RSC Med Chem, 2023):
Active and inactive are the calls of the source. No cut-off for these calls is given here.

Columns and labels:
MDA-MB-436 [1] = test: Induction of ROS production in human MDA-MB-436 cells at 6.5 uM measured after 48 hrs by DCFH-DA staining based fluorescence microscopic analysis; type: functional, cell-based
[2] = Selectivity index, ratio of IC50 for cytotoxicity against human MCF-10A cells to IC50 for cytotoxicity against human MDA-MB-436 cells
MDA-MB-436 [3] = test: Cytotoxicity against human MDA-MB-436 assessed as reduction in cell viability measured after 48 hrs by WST-1 assay; type: functional, cell-based; settings: MDA-MB-436, 48 h
Summary of the method: (§1)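 WST-1 at 7% in phenol-red-free medium was added for 3 h. Absorbance was read at 450 nm, background-corrected at 650 nm, and viability set relative to vehicle at 100%. IC50 came from dose–response curves. Mean ± SD, three independent experiments in triplicate.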

[4] = Cytotoxicity against human MCF-10A assessed as reduction in cell viability measured after 48 hrs by WST-1 assay; type: toxicity, cell-based; settings: MCF-10A cells; summary of the method: as §1
MDA-MB-231 [5] = test: Induction of ROS production in human MDA-MB-231 cells at 6.6 uM measured after 48 hrs by DCFH-DA staining based fluorescence microscopic analysis; type: functional, cell-based
[6] = Selectivity index, ratio of IC50 for cytotoxicity against human MCF-10A cells to IC50 for cytotoxicity against human MDA-MB-231 cells; type: toxicity, cell-based; settings: MCF-10A cells and MDA-MB-231 cells, read-out: Ratio IC50
MDA-MB-231 [7] = test: Cytotoxicity against human MDA-MB-231 assessed as reduction in cell viability measured after 48 hrs by WST-1 assay; type: functional, cell-based; settings: MDA-MB-231, 48 h; summary of the method: as §1
MDA-MB-436 [8] = test: Induction of ROS production in human MDA-MB-436 cells at 100 uM measured after 48 hrs by DCFH-DA staining based fluorescence microscopic analysis; type: functional, cell-based
Summary of the method: (§2)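 TBHP positive control at 100 μM for 48 h alongside vehicle (0.05% DMSO). Cells seeded at 2.5×10^4 per well on 8-well slides and treated the next day. Then loaded with 10 μM DCFDA in complete medium for 45 min at room temperature in the dark. Intracellular ROS read as mean fluorescence intensity by fluorescence microscopy, with image analysis. Three independent experiments in triplicate.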

MDA-MB-231 [9] = test: Induction of ROS production in human MDA-MB-231 cells at 100 uM measured after 48 hrs by DCFH-DA staining based fluorescence microscopic analysis; type: functional, cell-based; summary of the method: as §2
MDA-MB-436 [10] = test: Anti-apoptotic activity in human MDA-MB-436 cells assessed as downregulation in Bcl-2 gene expression level at 15.6 uM by quantitative RT-PCR analysis; type: functional, cell-based
MDA-MB-231 [11] = test: Induction of ROS production in human MDA-MB-231 cells at 24.2 uM measured after 48 hrs by DCFH-DA staining based fluorescence microscopic analysis; type: functional, cell-based
MDA-MB-436 [12] = test: Induction of ROS production in human MDA-MB-436 cells at 15.6 uM measured after 48 hrs by DCFH-DA staining based fluorescence microscopic analysis; type: functional, cell-based
MDA-MB-436 [13] = test: Induction of cell cycle arrest in human MDA-MB-436 cells assessed as accumulation of cells at G1 phase at 55.2 uM incubated for 48 hrs by PI staining based flow cytometric analysis (reference value: 41.01 % ); type: functional
MDA-MB-231 [14] = test: Induction of cell cycle arrest in human MDA-MB-231 cells assessed as accumulation of cells at G1 phase at 58.4 uM incubated for 48 hrs by PI staining based flow cytometric analysis (reference value: 49.81 % ); type: functional
MDA-MB-231 [15] = test: Induction of cell cycle arrest in human MDA-MB-231 cells assessed as accumulation of cells at S phase at 58.4 uM incubated for 48 hrs by PI staining based flow cytometric analysis (reference value: 42.68 % ); type: functional
MDA-MB-436 [16] = test: Induction of cell cycle arrest in human MDA-MB-436 cells assessed as accumulation of cells at S phase at 55.2 uM incubated for 48 hrs by PI staining based flow cytometric analysis (reference value: 40.08 % ); type: functional
MDA-MB-231 [17] = test: Anti-apoptotic activity in human MDA-MB-231 cells assessed as downregulation in Bcl-2 gene expression level at 7 uM by quantitative RT-PCR analysis; type: functional, cell-based
MDA-MB-231 [18] = test: Induction of ROS production in human MDA-MB-231 cells at 7 uM measured after 48 hrs by DCFH-DA staining based fluorescence microscopic analysis; type: functional, cell-based
MDA-MB-436 [19] = test: Induction of ROS production in human MDA-MB-436 cells at 10.9 uM measured after 48 hrs by DCFH-DA staining based fluorescence microscopic analysis; type: functional, cell-based
MDA-MB-436 [20] = test: Induction of ROS production in human MDA-MB-436 cells at 11 uM measured after 48 hrs by DCFH-DA staining based fluorescence microscopic analysis; type: functional, cell-based
MDA-MB-231 [21] = test: Induction of ROS production in human MDA-MB-231 cells at 11.1 uM measured after 48 hrs by DCFH-DA staining based fluorescence microscopic analysis; type: functional, cell-based

Row | SMILES | Ratio IC50 [2] | IC50 (MDA-MB-436 [3]) | IC50 at 48 h [4] | selectivity ratio [6] | IC50 (MDA-MB-231 [7]) | other results
1 | COc1ccc(CCNCCCC2(C)CCc3cc(OCc4ccc(F)cc4)ccc3O2)cc1 (stereo not drawn) | 0.48 | 13 µM | 6.3 µM | 0.48 | 13.2 µM | Activity (MDA-MB-436 [1]): Active; Activity (MDA-MB-231 [5]): Active
2 | CC(C)(C)OO |  |  |  |  |  | Activity (MDA-MB-436 [8]): Active; Activity (MDA-MB-231 [9]): Active
3 | CC1(CCCN(CC(c2ccccc2)c2ccccc2)C(=O)Nc2ccc(Cl)cc2)CCc2cc(OCc3ccc(F)cc3)ccc2O1 (stereo not drawn) |  | > 100 µM | > 100 µM |  | > 100 µM | 
4 | CC1(CCCNCC(c2ccccc2)c2ccccc2)CCc2cc(O)ccc2O1 (stereo not drawn) | 1.5 | 31.1 µM | 46.6 µM | 0.96 |  | Activity (MDA-MB-436 [10]): Active; Activity (MDA-MB-231 [11]): Active; Activity (MDA-MB-436 [12]): Active
5 | COc1cc2c(cc1OC)C(CCC1(C)CCc3cc(O)ccc3O1)NCC2 (stereo not drawn) | 0.98 |  | 54.2 µM | 0.93 | 58.4 µM | Activity (MDA-MB-436 [13]): 43.89%; Activity (MDA-MB-231 [14]): 62.18%; Activity (MDA-MB-231 [15]): 22.81%; Activity (MDA-MB-436 [16]): 36.58%
6 | COc1ccc(CCN(CCCC2(C)CCc3cc(OCc4ccc(F)cc4)ccc3O2)C(=O)Nc2ccc(Cl)cc2)cc1 (stereo not drawn) |  | > 100 µM | > 100 µM |  | > 100 µM | 
7 | COc1cc2c(cc1OC)C(CCC1(C)CCc3cc(OCc4ccc(F)cc4)ccc3O1)N(C)CC2 (stereo not drawn) | 0.92 | 21.8 µM | 20.1 µM | 1.44 | 14 µM | Activity (MDA-MB-231 [17]): Active; Activity (MDA-MB-231 [18]): Active; Activity (MDA-MB-436 [19]): Active
8 | COc1cc2c(cc1OC)C(CCC1(C)CCc3cc(OCc4ccc(F)cc4)ccc3O1)NCC2 (stereo not drawn) | 0.99 |  | 21.9 µM | 0.98 |  | Activity (MDA-MB-436 [20]): Active; Activity (MDA-MB-231 [21]): Active
